From ChEMBL document CHEMBL4354843, “Structure-Based Design of a Potent and Selective Covalent Inhibitor for SRC Kinase That Targets a P-Loop Cysteine” (J Med Chem, 2020)

Experiments:
[1] = biological target: MAP kinase-interacting serine/threonine-protein kinase 2 (Homo sapiens) (UniProt Q9HBH9); assay: Binding affinity to wild-type human partial length MKNK2 (G63 to S388 residues) expressed in mammalian expression system assessed as residual binding level at 1 uM by Kinomescan method relative to control
Outline: (§1)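 Active-site-directed competition binding panel of 468 kinases (KinomeScan), compound at 1 μM. The read-out is kinase remaining bound, given as a percentage of the DMSO control. […]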

[2] = system: Hepatocyte growth factor receptor (Homo sapiens), P08581 [M1250T]; assay: Binding affinity to human partial length MET M1250T mutant (D1010 to S1367 residues) expressed in bacterial expression system assessed as residual binding level at 1 uM by Kinomescan method relative to control
Outline: (§2)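 KinomeScan active site-directed competition binding panel (468 kinases), compound tested at 1 μM. Result expressed as remaining kinase signal versus DMSO control (percent of control).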

[3] = biological target: Serine/threonine-protein kinase STK11 (Homo sapiens) (UniProt Q15831); assay: Binding affinity to wild-type human full length LKB1 (M1 to Q433 residues) expressed in bacterial expression system assessed as residual binding level at 1 uM by Kinomescan method relative to control
Serine/threonine-protein kinase STK11 (Homo sapiens), sequence (Q15831 whole entry, the tested form may be a part): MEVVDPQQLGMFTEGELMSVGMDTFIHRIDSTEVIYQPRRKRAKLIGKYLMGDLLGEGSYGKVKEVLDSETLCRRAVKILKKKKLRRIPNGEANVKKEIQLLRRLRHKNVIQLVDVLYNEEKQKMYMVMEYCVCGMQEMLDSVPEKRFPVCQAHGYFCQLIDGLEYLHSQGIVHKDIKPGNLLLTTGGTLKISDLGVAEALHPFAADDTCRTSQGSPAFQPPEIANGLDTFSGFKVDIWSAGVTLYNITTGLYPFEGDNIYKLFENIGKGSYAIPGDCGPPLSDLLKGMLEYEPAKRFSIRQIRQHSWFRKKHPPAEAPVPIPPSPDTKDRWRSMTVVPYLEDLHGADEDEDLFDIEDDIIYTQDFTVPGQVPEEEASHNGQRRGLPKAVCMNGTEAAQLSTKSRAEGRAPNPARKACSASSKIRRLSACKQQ
Outline: (§3)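 Active-site-directed KinomeScan competition binding panel covering 468 kinases, compound tested at 1 μM. Each readout is the kinase signal remaining with compound, expressed as a percentage of the DMSO control. […]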

[4] = biological target: Mitogen-activated protein kinase kinase kinase kinase 2 (Homo sapiens) (UniProt Q12851); assay: Binding affinity to wild-type human partial length MAP4K2 (M1 to G318 residues) expressed in mammalian expression system assessed as residual binding level at 1 uM by Kinomescan method relative to control
[5] = biological target: Glycogen synthase kinase-3 alpha (Homo sapiens) (UniProt P49840); assay: Binding affinity to wild-type human full length GSK3A (M1 to S483 residues) expressed in bacterial expression system assessed as residual binding level at 1 uM by Kinomescan method relative to control; outline: as §3
[6] = biological target: Tyrosine-protein kinase receptor UFO (Homo sapiens) (UniProt P30530); assay: Binding affinity to wild-type human partial length AXL (R497 to Y821 residues) expressed in bacterial expression system assessed as residual binding level at 1 uM by Kinomescan method relative to control
Tyrosine-protein kinase receptor UFO (Homo sapiens), sequence (P30530 whole entry, the tested form may be a part): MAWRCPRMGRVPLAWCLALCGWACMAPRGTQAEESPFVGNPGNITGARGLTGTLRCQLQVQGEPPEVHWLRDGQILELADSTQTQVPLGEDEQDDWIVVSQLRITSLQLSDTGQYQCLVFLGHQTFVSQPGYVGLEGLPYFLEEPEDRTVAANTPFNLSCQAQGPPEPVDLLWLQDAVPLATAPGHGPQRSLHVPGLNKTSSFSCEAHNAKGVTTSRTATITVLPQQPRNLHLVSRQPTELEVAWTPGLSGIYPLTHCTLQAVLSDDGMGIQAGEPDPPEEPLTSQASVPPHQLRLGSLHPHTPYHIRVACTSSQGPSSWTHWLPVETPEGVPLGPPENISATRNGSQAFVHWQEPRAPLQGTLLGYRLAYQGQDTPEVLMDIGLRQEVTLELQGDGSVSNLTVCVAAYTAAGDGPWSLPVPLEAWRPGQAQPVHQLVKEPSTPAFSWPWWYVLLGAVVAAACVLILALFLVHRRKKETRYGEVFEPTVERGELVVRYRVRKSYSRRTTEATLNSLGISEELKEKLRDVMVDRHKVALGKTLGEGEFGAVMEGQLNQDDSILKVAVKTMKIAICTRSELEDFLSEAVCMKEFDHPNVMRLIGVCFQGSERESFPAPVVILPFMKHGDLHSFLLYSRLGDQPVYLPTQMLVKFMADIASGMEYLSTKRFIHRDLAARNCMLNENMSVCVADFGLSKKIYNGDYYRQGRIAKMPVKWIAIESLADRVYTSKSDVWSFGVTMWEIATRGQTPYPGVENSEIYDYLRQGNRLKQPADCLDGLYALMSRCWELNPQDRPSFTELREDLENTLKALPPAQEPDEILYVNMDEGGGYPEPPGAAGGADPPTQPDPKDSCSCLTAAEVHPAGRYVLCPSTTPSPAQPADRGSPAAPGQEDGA

[7] = biological target: AP2-associated protein kinase 1 (Homo sapiens) (UniProt Q2M2I8); assay: Binding affinity to human wild-type AAK1 (G25 to L333 residues) expressed in bacterial expression system assessed as residual binding level at 1 uM by Kinomescan method relative to control; outline: as §3
[8] = biological target: STE20/SPS1-related proline-alanine-rich protein kinase (Homo sapiens) (UniProt Q9UEW8); assay: Binding affinity to wild-type human partial length STK39 (P43 to I357 residues) expressed in mammalian expression system assessed as residual binding level at 1 uM by Kinomescan method relative to control
[9] = biological target: Mitogen-activated protein kinase kinase kinase 5 (Homo sapiens) (UniProt Q99683); assay: Binding affinity to wild-type human partial length ASK1 (E648 to S964 residues) expressed in bacterial expression system assessed as residual binding level at 1 uM by Kinomescan method relative to control
HCC827 = assay: Antiproliferative activity against human HCC827 cells assessed as reduction in cell viability incubated for 72 hrs by cell-titer glo assay relative to control; type: functional
Outline: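 Cells seeded at 2000 cells/well, dosed next day with a range of concentrations (DMSO 0.2% as control), 72 h exposure, viability read by CellTiter-Glo luminescence. Dose–response curves and GR values derived with the online GR calculator. Two independent experiments, each in technical triplicate.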

[10] = system: Epidermal growth factor receptor (Homo sapiens), P00533 [G719C]; assay: Binding affinity to human partial length EGFR G719C mutant (R669 to V1011 residues) expressed in bacterial expression system assessed as residual binding level at 1 uM by Kinomescan method relative to control; outline: as §2
[11] = biological target: Mitogen-activated protein kinase 7 (Homo sapiens) (UniProt Q13164); assay: Binding affinity to wild-type human partial length ERK5 (M1 to A409 residues) expressed in bacterial expression system assessed as residual binding level at 1 uM by Kinomescan method relative to control
[12] = biological target: Serine/threonine-protein kinase SIK3 (Homo sapiens) (UniProt Q9Y2K2); assay: Binding affinity to wild-type human partial length QSK (A90 to L395 residues) expressed in mammalian expression system assessed as residual binding level at 1 uM by Kinomescan method relative to control; outline: as §1
[13] = biological target: Mitogen-activated protein kinase 14 (Homo sapiens) (UniProt Q16539); assay: Binding affinity to wild-type human full length p38-alpha (M1 to S360 residues) expressed in bacterial expression system assessed as residual binding level at 1 uM by Kinomescan method relative to control
Mitogen-activated protein kinase 14 (Homo sapiens), sequence (Q16539 whole entry, the tested form may be a part): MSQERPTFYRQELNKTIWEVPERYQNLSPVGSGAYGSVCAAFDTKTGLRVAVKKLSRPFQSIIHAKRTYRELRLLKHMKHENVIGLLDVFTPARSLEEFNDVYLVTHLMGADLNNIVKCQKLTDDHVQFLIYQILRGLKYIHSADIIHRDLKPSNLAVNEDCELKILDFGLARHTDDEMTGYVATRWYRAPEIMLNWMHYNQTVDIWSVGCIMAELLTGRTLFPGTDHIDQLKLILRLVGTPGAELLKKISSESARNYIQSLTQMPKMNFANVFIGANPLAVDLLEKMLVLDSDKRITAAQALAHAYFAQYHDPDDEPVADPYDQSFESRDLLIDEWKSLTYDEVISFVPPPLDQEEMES
Outline: (§4)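 KinomeScan, an active site-directed competition binding panel of 468 kinases. The test compound was at 1 μM. The readout is remaining kinase binding as a percentage of the DMSO control. Scores above 35% were treated as weak binding and not listed.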

[14] = biological target: Calcium/calmodulin-dependent protein kinase type IV (Homo sapiens) (UniProt Q16566); assay: Binding affinity to wild-type human partial length CAMK4 (A22 to A322 residues) expressed in bacterial expression system assessed as residual binding level at 1 uM by Kinomescan method relative to control
Calcium/calmodulin-dependent protein kinase type IV (Homo sapiens), sequence (Q16566 whole entry, the tested form may be a part): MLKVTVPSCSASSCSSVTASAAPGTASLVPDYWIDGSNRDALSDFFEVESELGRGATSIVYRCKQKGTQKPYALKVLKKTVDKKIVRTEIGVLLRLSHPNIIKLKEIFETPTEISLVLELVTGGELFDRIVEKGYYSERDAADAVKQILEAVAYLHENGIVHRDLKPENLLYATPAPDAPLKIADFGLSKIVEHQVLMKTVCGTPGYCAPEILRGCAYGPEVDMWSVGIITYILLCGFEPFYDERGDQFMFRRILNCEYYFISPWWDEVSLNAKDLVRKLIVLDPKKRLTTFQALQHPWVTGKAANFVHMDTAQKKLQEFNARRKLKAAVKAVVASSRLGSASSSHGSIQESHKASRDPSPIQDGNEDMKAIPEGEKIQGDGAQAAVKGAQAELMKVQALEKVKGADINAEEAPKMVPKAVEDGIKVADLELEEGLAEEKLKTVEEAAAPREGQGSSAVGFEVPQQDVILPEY

[15] = biological target: Tyrosine-protein kinase Fyn (Homo sapiens) (UniProt P06241); assay: Binding affinity to wild-type human partial length FYN (T243 to L534 residues) expressed in bacterial expression system assessed as residual binding level at 1 uM by Kinomescan method relative to control; outline: as §1
[16] = system: Mast/stem cell growth factor receptor Kit (Homo sapiens), P10721 [D816V]; assay: Binding affinity to human partial length KIT D816V mutant (I571 to D952 residues) expressed in bacterial expression system assessed as residual binding level at 1 uM by Kinomescan method relative to control; outline: as §2
Mast/stem cell growth factor receptor Kit (Homo sapiens), P10721 [D816V], sequence (P10721 whole entry D816V, the tested form may be a part): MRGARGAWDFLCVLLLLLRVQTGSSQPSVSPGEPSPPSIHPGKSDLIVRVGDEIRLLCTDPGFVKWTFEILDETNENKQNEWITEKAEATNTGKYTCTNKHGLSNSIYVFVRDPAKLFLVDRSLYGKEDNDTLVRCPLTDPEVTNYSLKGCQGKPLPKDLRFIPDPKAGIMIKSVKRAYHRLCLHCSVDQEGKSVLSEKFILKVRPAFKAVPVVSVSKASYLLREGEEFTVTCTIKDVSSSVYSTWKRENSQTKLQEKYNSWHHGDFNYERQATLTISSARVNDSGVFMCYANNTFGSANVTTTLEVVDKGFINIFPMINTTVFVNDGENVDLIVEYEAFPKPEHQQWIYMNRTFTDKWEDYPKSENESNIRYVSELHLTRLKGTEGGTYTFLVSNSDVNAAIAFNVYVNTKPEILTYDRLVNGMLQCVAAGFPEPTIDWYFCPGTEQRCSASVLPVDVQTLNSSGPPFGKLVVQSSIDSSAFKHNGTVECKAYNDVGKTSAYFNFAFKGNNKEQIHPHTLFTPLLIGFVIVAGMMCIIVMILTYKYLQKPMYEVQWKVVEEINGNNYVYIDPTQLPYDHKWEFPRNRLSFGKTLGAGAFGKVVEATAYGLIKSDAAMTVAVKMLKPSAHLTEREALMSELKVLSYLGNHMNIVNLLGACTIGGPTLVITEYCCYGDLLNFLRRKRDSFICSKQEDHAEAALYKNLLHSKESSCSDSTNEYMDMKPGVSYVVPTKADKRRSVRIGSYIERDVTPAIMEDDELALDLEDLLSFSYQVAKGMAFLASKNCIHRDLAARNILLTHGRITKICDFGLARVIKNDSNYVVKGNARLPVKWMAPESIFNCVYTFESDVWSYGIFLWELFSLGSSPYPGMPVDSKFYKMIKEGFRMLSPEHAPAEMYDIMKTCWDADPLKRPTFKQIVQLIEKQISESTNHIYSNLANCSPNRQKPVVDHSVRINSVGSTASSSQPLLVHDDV

[17] = biological target: Ankyrin repeat and protein kinase domain-containing protein 1 (Homo sapiens) (UniProt Q8NFD2); assay: Binding affinity to wild-type human partial length ANKK1 (M1 to A305 residues) expressed in mammalian expression system assessed as residual binding level at 1 uM by Kinomescan method relative to control; outline: as §4
Ankyrin repeat and protein kinase domain-containing protein 1 (Homo sapiens), sequence (Q8NFD2 whole entry, the tested form may be a part): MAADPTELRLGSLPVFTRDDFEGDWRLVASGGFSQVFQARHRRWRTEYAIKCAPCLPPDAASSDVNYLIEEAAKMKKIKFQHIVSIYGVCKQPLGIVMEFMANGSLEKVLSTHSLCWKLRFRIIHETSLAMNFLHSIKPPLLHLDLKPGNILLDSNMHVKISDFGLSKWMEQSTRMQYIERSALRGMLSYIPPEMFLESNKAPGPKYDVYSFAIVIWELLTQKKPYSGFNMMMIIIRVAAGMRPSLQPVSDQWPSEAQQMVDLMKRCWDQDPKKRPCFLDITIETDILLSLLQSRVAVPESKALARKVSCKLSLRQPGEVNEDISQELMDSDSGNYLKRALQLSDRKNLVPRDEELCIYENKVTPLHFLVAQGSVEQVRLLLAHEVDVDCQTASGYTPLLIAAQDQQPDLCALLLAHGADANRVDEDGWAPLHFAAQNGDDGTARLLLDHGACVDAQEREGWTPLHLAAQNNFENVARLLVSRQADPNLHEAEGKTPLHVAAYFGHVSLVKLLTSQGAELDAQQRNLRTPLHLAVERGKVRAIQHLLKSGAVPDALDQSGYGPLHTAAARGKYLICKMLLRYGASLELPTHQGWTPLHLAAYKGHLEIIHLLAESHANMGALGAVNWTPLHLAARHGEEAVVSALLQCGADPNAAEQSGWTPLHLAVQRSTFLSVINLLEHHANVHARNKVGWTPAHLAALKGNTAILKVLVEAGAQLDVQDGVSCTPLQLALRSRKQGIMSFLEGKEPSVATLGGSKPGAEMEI

[18] = system: Mast/stem cell growth factor receptor Kit (Homo sapiens), P10721 [D816H]; assay: Binding affinity to human partial length KIT D816H mutant (I571 to D952 residues) expressed in mammalian expression system assessed as residual binding level at 1 uM by Kinomescan method relative to control; outline: as §2
Mast/stem cell growth factor receptor Kit (Homo sapiens), P10721 [D816H], sequence (P10721 whole entry D816H, the tested form may be a part): as the sequence (P10721 whole entry D816V, the tested form may be a part) above, with V816H counted along it

[19] = biological target: Serine/threonine-protein kinase BRSK2 (Homo sapiens) (UniProt Q8IWQ3); assay: Binding affinity to wild-type human full length BRSK2 (M1 to L674 residues) expressed in bacterial expression system assessed as residual binding level at 1 uM by Kinomescan method relative to control; outline: as §3
[20] = system: Mast/stem cell growth factor receptor Kit (Homo sapiens), P10721 [V559D,T670I]; assay: Binding affinity to human partial length KIT V559D/T670I double mutant (Y545 to D952 residues) expressed in bacterial expression system assessed as residual binding level at 1 uM by Kinomescan method relative to control; outline: as §2

`C=CC(=O)Nc1ccccc1Nc1nc(Nc2ccc(N3CCN(C)CC3)cc2)ncc1C(=O)Nc1c(C)cccc1Cl` was tested, and the Activity [1] was 97%, the Activity [2] was 100% and the Activity [3] was 100%. It also gave an Activity [4] of 100%, an Activity [5] of 100% and an Activity [6] of 100%. It also gave an Activity [7] of 100%, an Activity [8] of 65% and an Activity [9] of 100%. The Emax (HCC827) was -0.6, the Activity [10] was 100% and the Activity [11] was 92%. It also gave an Activity [12] of 69%, an Activity [13] of 28% and an Activity [14] of 100%. It also gave an Activity [15] of 2%, an Activity [16] of 100% and an Activity [17] of 98%. For the same compound, the Activity [18] was 41%, the Activity [19] was 100% and the Activity [20] was 100%.
